Assay results: ChEMBL document CHEMBL1146868, “Design, synthesis, and biophysical and biological evaluation of a series of pyrrolobenzodiazepine-poly(N-methylpyrrole) conjugates” (J Med Chem, 2006); call rule not given here

Key:
[1] = tested on: Panel NCI-60 (60 carcinoma cell lines); test: Cytotoxicity against human NCI60 cell line […]; type: functional; conditions: for CC50: read-out: LC50 (the source's name)
K562 = test: Cytotoxicity against human K562 cell line after 96 hrs by MTT assay; type: functional; conditions: K562, 96 h
Nucleic Acid = test: Inhibition of DNA transcription at 5 uM; type: functional
How it was run: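 In vitro transcription of a DNA template by a viral RNA polymerase. Read-out is the sites where transcription stops and the amount of full-length 266-nt transcript. Activity is expressed as 50% inhibition of full-length transcript synthesis.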

MCF7 [2] = test: Uptake in human MCF7 cells at 100 uM after 24 hrs; type: ADME, cell-based; conditions: mcf7, 24 h
How it was run: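 MCF-7 cells were exposed to the conjugates for 24 h, at up to 100 µM. Cellular and nuclear uptake was assessed from intrinsic fluorescence.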

MCF7 [3] = test: Uptake in human MCF7 cells after <1 hr; type: ADME, cell-based; conditions: mcf7, 1 h

SMILES	GI50 [1] [nM]	TGI [1] [nM]	CC50 [1] [nM]	GI50 (K562) [nM]	inhibition (Nucleic Acid) [%]	Drug uptake (MCF7 [2])	Drug uptake (MCF7 [3])
C=C1C[C@H]2C=Nc3cc(OCCCOc4cc5c(cc4OC)C(=O)N4CC(=C)C[C@H]4C=N5)c(OC)cc3C(=O)N2C1 [SJG-136]	7.4	87.1	562	3.8	–	–	–
COC(=O)c1cc(NC(=O)c2cc(NC(=O)c3cc(NC(=O)c4cc(NC(=O)CCCOc5cc6c(cc5OC)C(=O)N5CCC[C@H]5C=N6)cn4C)cn3C)cn2C)cn1C	7	18	1510	47	50	Active	–
COC(=O)c1cc(NC(=O)c2cc(NC(=O)c3cc(NC(=O)CCOc4cc5c(cc4OC)C(=O)N4CCC[C@H]4C=N5)cn3C)cn2C)cn1C	47	1760	56200	346	–	–	–
COC(=O)c1cc(NC(=O)c2cc(NC(=O)c3cc(NC(=O)CCCN(C)C)cn3C)cn2C)cn1C	72400	> 100000	> 100000	> 10000	–	–	–
COC(=O)c1cc(NC(=O)c2cc(NC(=O)c3cc(NC=O)cn3C)cn2C)cn1C	16600	44700	85100	> 10000	–	–	–
COC(=O)c1cc(NC(=O)c2cc(NC(=O)c3cc(NC(=O)CCCOc4cc5c(cc4OC)C(=O)N4CCC[C@H]4C=N5)cn3C)cn2C)cn1C	15	32	1070	41	50	Active	–
COC(=O)c1cc(NC(=O)c2cc(NC(=O)c3cc(NC(=O)c4cc(NC(=O)c5cc(NC(=O)CCCOc6cc7c(cc6OC)C(=O)N6CCC[C@H]6C=N7)cn5C)cn4C)cn3C)cn2C)cn1C	9	29	1260	83	50	Active	–
COC(=O)c1cc(NC(=O)CCCOc2cc3c(cc2OC)C(=O)N2CCC[C@H]2C=N3)cn1C	47	323	11500	51	50	–	Active
COC(=O)c1cc(NC(=O)c2cc(NC(=O)c3cc(NC(=O)c4cc(NC(=O)c5cc(NC(=O)c6cc(NC(=O)CCCOc7cc8c(cc7OC)C(=O)N7CCC[C@H]7C=N8)cn6C)cn5C)cn4C)cn3C)cn2C)cn1C	8	54	1900	30	50	Active	–
COC(=O)CCCOc1cc2c(cc1OC)C(=O)N1CCC[C@H]1C=N2	1740	11800	46800	526	–	–	–
COC(=O)c1cc(NC(=O)c2cc(NC(=O)CCCOc3cc4c(cc3OC)C(=O)N3CCC[C@H]3C=N4)cn2C)cn1C	11	120	10000	7.1	50	Active	–
COC(=O)c1cc(NC(=O)c2cc(NC(=O)c3cc(NC(=O)CCCOc4cc5c(cc4OC)C(=O)N4CCC[C@H]4C(=O)N5)cn3C)cn2C)cn1C	49000	> 50000	> 50000	> 10000	–	–	–
